Test results reported in PubChem BioAssay AID540295 (The Scripps Research Institute Molecular Screening Center, 2011).
The whole screen tested about 360,000 compounds, of which about 1,700 (0.47%) were called active.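 Rule for the calls: active = inhibition above its plate's cutoff, the mean of tested wells on that plate plus 3 SD (cut at about 29% in these data); inactive = the rest.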 Only a selection was taken, and actives are over-represented in it overall.

biological target: Melanocortin receptor 4 (Homo sapiens) (UniProt P32245); experiment: MC4R antagonists of cAMP signaling, primary screen, cell-based, TR-FRET, antagonist arm of biased-ligand search (AID 540295); settings: MC4R-expressing cells, MTII-stimulated cAMP, LANCE TR-FRET; at 6.5 µM; active compounds read high;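 note: 0% = Melanotan II alone and 100% = Melanotan II plus saturating MCL0020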
Summary of the method: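 Material – human MC4R-expressing U2OS cells · Repeats – no replicates · Detection – TR-FRET with Eu-cAMP and labeled anti-cAMP, 671 nm · Times – compound 30 min, challenge 1 h, detection 1 h · Compound – single nominal compound dose of 6.5 µM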

Sequence of Melanocortin receptor 4 (Homo sapiens) (P32245 whole entry, looked up): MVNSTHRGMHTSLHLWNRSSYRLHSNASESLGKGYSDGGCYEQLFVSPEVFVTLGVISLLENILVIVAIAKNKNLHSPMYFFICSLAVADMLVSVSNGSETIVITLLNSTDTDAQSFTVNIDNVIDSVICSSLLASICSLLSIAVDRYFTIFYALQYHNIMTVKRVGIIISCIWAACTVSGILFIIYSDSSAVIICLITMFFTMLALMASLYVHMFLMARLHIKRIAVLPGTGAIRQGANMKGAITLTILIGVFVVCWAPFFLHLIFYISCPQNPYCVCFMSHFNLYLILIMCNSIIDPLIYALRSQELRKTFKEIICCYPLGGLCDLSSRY

inhibition, active:
COc1ccc(Cl)cc1-c1cc(C(=O)Nc2cc(OC)c(OC)c(OC)c2)[nH]n1 29.8%, COc1ccccc1N(CC(=O)N/N=C(\C)c1ccccc1O)S(=O)(=O)c1ccc(C)cc1 33.9%, O=C(O)CCn1cc(/C=C/C(=O)c2ccc(Cl)cc2)c(-c2cccc(Br)c2)n1 32.5%, CC(NS(=O)(=O)c1ccc(Br)cc1)C(=O)NCC1CCCO1 (stereo not given) 40.5%, Cc1ccccc1-c1n[nH]c(=S)n1/N=C/c1ccc(-c2ccccc2Br)o1 28.7%, Cc1ccc(NC(=O)COC(=O)CNC(=O)c2ccc(Cl)cc2Cl)cc1S(=O)(=O)N1CCOCC1 31.4%, COc1ccc(CCNC(=O)COC(=O)c2cnc(Cl)c(Cl)c2)cc1 39.7%, COc1ccc(C(C)C)cc1S(=O)(=O)Nc1ncn[nH]1 32.9%, Cc1ccc(C)c(S(=O)(=O)N2CCN(CC(=O)Nc3ccc([N+](=O)[O-])cc3)CC2)c1 34.2%, COc1ccc(/C=N/OCC(=O)N(Cc2ccccc2)c2ccccc2C(=O)O)cc1 32.2%

inhibition, inactive:
CC(C)N(c1ccccc1)c1ncnc(NCCC(=O)O)c1[N+](=O)[O-] 9.58%, CN(C)/C=C(/C(=O)c1ccc(F)cc1)S(=O)(=O)c1ccc(F)cc1 -0.11%, COc1ccc(/C=N/n2c(C)cc(C)cc2=O)cc1 5.08%, CCOC(=O)CSc1nc(C)c(Oc2ccc(Cl)cc2Cl)c(=O)[nH]1 5.59%, COc1ccc(S(=O)(=O)N2CCSCC2)cc1 2.98%, COc1ccc(CSc2nc(N3CCOCC3)c3c(c2C#N)CC(C)(C)OC3)cc1 19%, CC(C)c1ccc(NC(=O)CCN2C(=O)c3ccc([N+](=O)[O-])cc3C2=O)cc1 7.45%, CN(CC(=O)NCC(c1ccccc1)N1CCCC1)S(=O)(=O)c1ccc(Cl)cc1 (stereo not given) -2.78%, Cn1ccc(=NC=C(C#N)C#N)c2ccccc21 27.8%, O=C(CCCOc1ccccc1)NCc1ccco1 2.67%, Cc1c(Cl)cccc1NC(=O)NCc1ccc(C)n1C 5.07%, COC(=O)c1ccccc1NC(=O)Cc1ccccc1OC 18.4%, CC(=O)c1cccc(NC(=O)C2CCCN(S(=O)(=O)c3cccc4nonc34)C2)c1 (stereo not given) 0.67%, O=C(c1ccc(Cl)c(S(=O)(=O)N2CCCCCC2)c1)N1CCN(c2ccc(O)cc2)CC1 -1.58%, CCN(CC)S(=O)(=O)c1ccc(Cl)c(C(=O)NCCN2CCOCC2)c1 -2.31%, Cc1coc2cc3oc(=O)c(CCC(=O)O)c(C)c3cc12 4.19%, O=C(NCC1CCCO1)c1ccc(S(=O)(=O)Nc2ccc(F)cc2)cc1 (stereo not given) 1.8%, Cc1cc(C)cc(Oc2c(C(F)(F)F)oc3cc(OCC(=O)O)ccc3c2=O)c1 -2.27%, CCc1ccc2oc(=O)cc(CN3CCCCC3C)c2c1 (stereo not given) 10.6%, NC(=O)CSc1nnc(NC(=O)c2ccc(Br)o2)s1 -2.81%, NC(=O)c1ccc(NC(=O)COC(=O)C(Cc2ccccc2)NC(=O)c2ccccc2)cc1 (stereo not given) 11%, Cc1nnc(SCC(=O)N2CCOCC2)[nH]c1=O 2.07%, COc1cccc(-c2cc(NC(C)=O)c3ncc(-c4cccc(C(C)=O)c4)n3c2)c1 8.07%, Cc1ccc(OCC(=O)Nc2cccc3c2CCCC3)cc1C 5.28%, Cc1ccc(C)c(NS(=O)(=O)c2ccc(OCC(=O)NCc3cccnc3)cc2)c1 -2.79%, CCOC(=O)C1(C)CCCN(C(=O)c2ccc(F)c(Cl)c2)C1 (stereo not given) -0.84%, Cc1nc(N2CCN(c3ccccn3)CC2)c2c(C)c(C(=O)Nc3ccc(F)c(Cl)c3)sc2n1 5.05%, O=C(CN1CCCC1)Nc1sc2c(c1C(=O)Nc1ccccc1)CCCC2 -1.77%, CC1(C(=O)N/N=C/c2cc3c(cc2Br)OCO3)CC1(Br)Br (stereo not given) 19.5%, Cc1ccccc1N1CCN(C2CCCN(C(=O)c3cn4c(C)cccc4n3)C2)CC1 (stereo not given) -0.92%, CC(OC(=O)C1CC(=O)N(Cc2ccccc2)C1)C(=O)Nc1ccccc1[N+](=O)[O-] (stereo not given) -5.04%, Cn1c(SCc2c(F)cccc2Cl)nnc1-c1cnccn1 -3.89%, COc1cccc(NC(=O)Cn2c3ccccc3c3nc4n(c(=O)c32)CCS4)c1 19.8%, COc1ccc2sc(-c3ccc(S(C)(=O)=O)cc3)c(C#Cc3cncn3C)c2c1 12.3%, Cc1cccc(-c2cnc(C(O)c3ccc4ccccc4c3)[nH]2)c1 (stereo not given) 5.06%
